Experimental data taken from ChEMBL document CHEMBL4411297, “Discovery, synthesis and anti-atherosclerotic activities of a novel selective sphingomyelin synthase 2 inhibitor” (Eur J Med Chem, 2019).
Activity calls are given as the source filed them. The rule behind the calls is not given here.

Assays:
[1] = test system: Mus musculus; assay: Anti-atherosclerotic activity in apoE knockout mouse fed with western-type diet assessed as reduction in CD11b+/Ly6C++/Ly6G+ dendritic cells at 40 mg/kg/day, ig for 7 weeks by flow cytometric analysis relative to control; format: functional; parameters: scale not given: the % may be the effect or the level left
In short: (§1)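 ApoE KO mice started at 8 weeks old on Western-type diet for 6 weeks. Then dosed by gavage daily with vehicle, 12.5 or 40 mg/kg for 7 weeks with the diet continued, 10 mice per group. Blood single-cell suspensions stained with antibodies in PBS and analysed by flow cytometry. Mean ± SD, n = 5.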

[2] = test system: Mus musculus; assay: Effect on plasma ALT levels in C57BL/6J mouse at 100 mg/kg/day, ig qd for 7 days measured on day 7; format: ADME, organism-based; conditions: in vivo, po, 168 h
In short: (§2)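 C57BL/6J mice dosed by gavage at 100 mg/kg once daily for 7 days. Plasma SM sampled on days 0, 3 and 7. Plasma ALT and AST measured on day 7 by automated analyzer. Compared with vehicle, n = 10.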

[3] = test system: Mus musculus; assay: Anti-atherosclerotic activity in apoE knockout mouse fed with western-type diet assessed as reduction in CD4+/CD8+ cell ratio at 40 mg/kg/day, ig for 7 weeks by flow cytometric analysis relative to control; format: functional; parameters: scale not given: the % may be the effect or the level left; in short: as §1
[4] = test system: Mus musculus; assay: Down regulation of sphingomyelin levels in C57BL/6J mouse plasma at 100 mg/kg/day, ig qd for 7 days measured on day 3 and 7; format: functional, organism-based; in short: as §2
[5] = test system: Mus musculus; assay: Anti-atherosclerotic activity in apoE knockout mouse fed with western-type diet assessed as reduction in liver SMS activity at 12.5 mg/kg/day, ig for 7 weeks relative to control; format: functional; parameters: scale not given: the % may be the effect or the level left
In short: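 ApoE KO mice on Western-type diet, dosed by gavage at 12.5 or 40 mg/kg/day for 7 weeks, n = 10. Liver homogenized at 200 mg/ml in 50 mM Tris-HCl pH 7.4, 1 mM EDTA, 250 mM sucrose. C6-NBD-ceramide and DMPC added, incubated at 37 °C, quenched with ethanol. Product read by TLC or HPLC, relative to vehicle.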

[6] = Dose normalized AUC (0 to 8 hrs) in C57BL/6J mouse at 50 mg/kg/day, ig by HPLC-MS/MS analysis; format: ADME, organism-based; conditions: in vivo, po
In short: (§3)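 Male C57BL/6J mice, six to eight weeks old, about 20 g, fasted 12 h with free water. Given a single intragastric dose of 25, 50 or 100 mg/kg in 10% DMSO/30% PEG-100/0.9% NaCl. Blood taken retro-orbitally at 5 min to 8 h. Plasma protein-precipitated with methanol plus internal standard, then HPLC-MS/MS on a C18 column. Noncompartmental analysis, n = 6.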

[7] = test system: Mus musculus; assay: Effect on plasma AST levels in C57BL/6J mouse at 100 mg/kg/day, ig qd for 7 days measured on day 7; format: ADME, organism-based; conditions: in vivo, po, 168 h; in short: as §2
[8] = Cmax in C57BL/6J mouse at 100 mg/kg/day, ig by HPLC-MS/MS analysis; format: ADME, organism-based; parameters: dose 100 mg/kg/day, route intragastric; conditions: in vivo, po; in short: as §3
[9] = AUC (0 to infinity) in C57BL/6J mouse at 50 mg/kg/day, ig by HPLC-MS/MS analysis; format: ADME, organism-based; parameters: dose 50 mg/kg/day, time infinity, route intragastric; conditions: in vivo, po; in short: as §3
[10] = species: Homo sapiens; assay: Selectivity ratio of IC50 for purified SMS1 (unknown origin) to IC50 for purified SMS2 (unknown origin)
[11] = molecular target: T1, Phosphatidylcholine:ceramide cholinephosphotransferase 2 (Homo sapiens, UniProt Q8NHU3); assay: Inhibition of SMS2 (unknown origin) over-expressed in H5 insect cell lysate using C6-NBD-Ceramide and DMPC as substrates preincubated for 30 mins followed by substrate addition and measured after 2 hrs by TLC or HPLC method; format: subcellular
T1 sequence (Q8NHU3 whole entry): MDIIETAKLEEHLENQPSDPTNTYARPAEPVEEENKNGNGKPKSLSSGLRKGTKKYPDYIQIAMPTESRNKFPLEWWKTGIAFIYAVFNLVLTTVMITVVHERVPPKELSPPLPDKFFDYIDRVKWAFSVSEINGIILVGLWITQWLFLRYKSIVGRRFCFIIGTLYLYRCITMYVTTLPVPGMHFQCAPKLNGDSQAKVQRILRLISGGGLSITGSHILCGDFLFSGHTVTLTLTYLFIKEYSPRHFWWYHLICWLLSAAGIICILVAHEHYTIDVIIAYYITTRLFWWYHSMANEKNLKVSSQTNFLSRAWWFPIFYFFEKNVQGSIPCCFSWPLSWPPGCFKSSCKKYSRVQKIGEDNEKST

[12] = test system: BMDM; assay: Inhibition of LPS-induced MCP1 production in C57BL/6J mouse bone marrow derived macrophages at 6.25 to 50 uM preincubated for 17 hrs followed by LPS-stimulation and measured after 6 hrs by ELISA; format: functional, cell-based
In short: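 Mouse bone marrow-derived macrophages exposed to a range of inhibitor concentrations for 17 h, then LPS 50 ng/ml for 6 h; IL-6 and MCP-1 in culture medium quantified by ELISA. Mean ± SD, n = 7.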

[13] = Half life in C57BL/6J mouse at 25 mg/kg/day, ig by HPLC-MS/MS analysis; format: ADME, organism-based; conditions: in vivo, po; in short: as §3
[14] = test system: Mus musculus; assay: Anti-atherosclerotic activity in apoE knockout mouse fed with western-type diet assessed as reduction in lesions in proximal aorta at 12.5 mg/kg/day, ig for 7 weeks by hematoxylin and eosin staining-based assay relative to control; format: functional; parameters: scale not given: the % may be the effect or the level left
In short: (§4)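 ApoE KO mice fed Western-type diet, then given 12.5 or 40 mg/kg/day by gavage in 30% PEG-400/10% DMSO/0.9% NaCl for 7 weeks. Aortic root: H&E-stained 4 µm sections, mean lesion area from 6 sections per animal. Whole aorta: en face Oil Red O staining, percentage of area stained. Compared with vehicle, n = 10.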

[15] = Tmax in C57BL/6J mouse at 25 mg/kg/day, ig by HPLC-MS/MS analysis; format: ADME, organism-based; conditions: in vivo, po
In short: (§5)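 Male C57BL/6J mice (6–8 weeks, ~20 g), fasted 12 h, given a single intragastric dose of 25, 50 or 100 mg/kg in 10% DMSO/30% PEG/0.9% NaCl. Retro-orbital blood at 5 min to 8 h; plasma protein-precipitated with methanol plus internal standard, assayed by LC-MS/MS; noncompartmental analysis. Mean ± SD, n = 6.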

[16] = molecular target: T2, Phosphatidylcholine:ceramide cholinephosphotransferase 2 (Homo sapiens) (UniProt Q8NHU3); assay: Inhibition of SMS2 in human HuH7 cells assessed as down regulation of apoB secretion incubated for 17 hrs followed by further incubation for 2 hrs in presence of [35S]-methionine; format: cell-based
T2 sequence (whole entry): T1 sequence (Q8NHU3 whole entry)
In short: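 Huh7 human hepatoma cells treated with inhibitor 17 h, then pulse-labeled with [³⁵S]-methionine for 2 h with vehicle or compound; secreted [³⁵S]-apoB in medium detected and quantified.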

[17] = AUC (0 to 8 hrs) in C57BL/6J mouse at 50 mg/kg/day, ig by HPLC-MS/MS analysis; format: ADME, organism-based; parameters: time < 8 hr, dose 50 mg/kg/day, route intragastric; conditions: in vivo, po; in short: as §3
[18] = MRT (0 to infinity) in C57BL/6J mouse at 25 mg/kg/day, ig by HPLC-MS/MS analysis; format: ADME, organism-based; conditions: in vivo, po; in short: as §5
[19] = Apparent volume of distribution during terminal phase in C57BL/6J mouse at 50 mg/kg/day, ig by HPLC-MS/MS analysis; format: ADME, organism-based; conditions: in vivo, po, read-out: Vz/F; in short: as §3
[20] = test system: Mus musculus; assay: Anti-atherosclerotic activity in apoE knockout mouse fed with western-type diet assessed as reduction in lesions in whole aorta at 12.5 to 40 mg/kg/day, ig for 7 weeks by oil-red O staining-based assay relative to control; format: functional, organism-based; in short: as §4

CCc1ccccc1COc1ccccc1C(=O)Nc1cccnc1
Activity [1]: 43% | Activity [2]: Non-Toxic | Activity [3]: 37% | Activity [4]: Active | Activity [5]: 35% | AUC/dose [6]: 0.12 µg·h/mL | Activity [7]: Non-Toxic | Cmax [8]: 14100 ng/mL | AUC(0-inf) [9]: 6790 ng·h/mL | Ratio IC50 [10]: > 1400 | IC50 [11]: 880 nM | inhibition [12]: Active | half-life [13]: 3.22 h | Activity [14]: 38% | Tmax [15]: 6.6 min | inhibition [16]: Dose-dependent effect | AUC at 8 h [17]: 6260 ng·h/mL | MRT inf [18]: 3.64 h | Vd/F [19]: 26.5 L | Activity [20]: Dose-dependent effect
